Source: PubChem
ATG4B inh – blocks human ATG4B protease cleavage of LC3 substrate; inhibition, % at 8.33 µM; Q9Y4P1; AID 504462; ATG4B cleavage of LC3-PLA2, NBD-HPC fluorescence, 1 h; 340,000 tested, 0.51% active; in the data active = inhibition above about 40%
SENP1 inh – SENP1 (human) catalytic domain inhibition. inhibition, % at 10 µM. recombinant SENP1 catalytic domain, CyPet-SUMO1-YPet FRET cleavage. Q9P0U3. AID 624204. 360,000 tested, 0.21% active;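 active = inhibition at least 30% at 10 µM, raw YFP signal under a set limit, fluorescence ratio 0.5 to 1.5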;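 note: 0% = enzyme with DMSO and 100% = no enzyme wells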
Target sequence (Q9P0U3 419-644 limits assumed): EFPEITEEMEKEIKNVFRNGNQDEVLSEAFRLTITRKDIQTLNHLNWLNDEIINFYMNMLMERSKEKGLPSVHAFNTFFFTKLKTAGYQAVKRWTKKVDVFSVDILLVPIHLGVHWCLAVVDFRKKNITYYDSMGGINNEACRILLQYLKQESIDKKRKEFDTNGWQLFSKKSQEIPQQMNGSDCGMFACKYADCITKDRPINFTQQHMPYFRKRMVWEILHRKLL
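Compound: 10 µM single point, 0.5% DMSO; Test system: hSENP1 catalytic domain, recombinant; Timing: 50 min reaction at room temperature; Technique: FRET, CFP and YFP emission; Control set: no-enzyme wells low, DMSO-plus-enzyme wells high control.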
TPT1 inhibitor – blocks Candida albicans tRNA 2'-phosphotransferase. recombinant caTPT1, FP RNA substrate dephosphorylation. inhibition, % at 5 µM. 300,000 tested, 0.81% active. AID 1962;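 active = inhibition above the mean of all tested compounds plus 3 SD, set per screening campaign, cut at about 24% in these data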;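 note: plate controls were DMSO alone for no effect and ferristatin control at 100 nM for full effect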
Rpn11 inh – inhibitors of human proteasome Rpn11; human 26S proteasome, Ub4-pepOG fluorescence polarization; 20S core pre-blocked with epoxomicin; AID 588493; inhibition, % at 20 µM; 360,000 tested, 0.59% active; O00487;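 active = inhibition at 20 µM, scaled to each plate's controls, above about 33%, limit read from the data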
HNF4A DNA FP – change in binding of human HNF4 alpha to DNA. activity change, % at 10 µM. 360,000 tested, 0.3% active. HNF4a-FITC DNA binding, fluorescence polarization, 1 h; in the data active = activity change above about 30%, passing the limit was not always enough
CSN deneddyl inh – blocks human CSN-mediated cullin deneddylation. 360,000 tested, 0.38% active. inhibition, % at 12.5 µM. Purified CSN, SCF-Nedd8-OG deneddylation, fluorescence polarization. Q92905;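 active = pattern-corrected inhibition above about 35%, with an unprinted fluorescence ratio check between 0.5 and 1.5, limit read from the data, passing the limit was not always enough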;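 note: 0% = enzyme with substrate and 100% = substrate without enzyme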
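Test system: Human Csn5 produced in HEK293T cells | Compound: 12.5 µM single point | Times: 90 min, room temperature | Signal: Fluorescence polarization readout | Read-out basis: % inhibition of substrate cleavage by Csn5 | Controls: no-enzyme wells high, enzyme-with-substrate wells low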
TPT1 inh confirm – TPT1 (C. albicans) inhibition, confirmation | inhibition, % at 5 µM | recombinant caTPT1, fluorescence polarization, RNase T1 coupled | 2,400 tested, 74% active | shares compounds with TPT1 inhibitor;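 active = inhibition above the primary screen limit, the mean inhibition of all tested compounds plus 3 SD, cut at about 25% in these data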
RNase T1 counter – blocks Aspergillus oryzae RNase T1, a TPT1 counter-screen | 2,400 tested, 83% active | inhibition, % at 5 µM | RNase T1 cleavage, fluorescence polarization, 1536-well | shares compounds with TPT1 inhibitor;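 active = inhibition above the solvent-only control well mean plus 3 SD, limit set per screening run, cut at about 23% in these data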;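 note: plate controls were DMSO wells with enzyme for no effect and wells without RNase T1 for full effect; inhibitors block cleavage so intact labeled substrate keeps polarization high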
Target sequence (P00651 whole entry, looked up): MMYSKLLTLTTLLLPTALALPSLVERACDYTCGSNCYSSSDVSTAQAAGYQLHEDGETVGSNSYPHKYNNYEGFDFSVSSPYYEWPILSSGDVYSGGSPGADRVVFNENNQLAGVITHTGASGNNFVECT
* marks the source's active call; other numbers are inactive results; · = no result shown. In the library only some 2% were active in any assay of this set; here they are far more common.

SMILES	ATG4B inh	SENP1 inh	TPT1 inhibitor	Rpn11 inh	HNF4A DNA FP	CSN deneddyl inh	TPT1 inh confirm	RNase T1 counter
CCC1(C)Cc2c(sc(NC(=S)NC(=O)c3ccccc3)c2C#N)CO1 (stereo not given)	-7	0	0	-6	-3	2	·	·
O=C(Cc1ccc(NC(=O)C2CCCN(C(=O)c3ccccc3)C2)cc1)Nc1ccc(C(=O)N2CCOCC2)cc1 (stereo not given)	-2	0	·	6	4	-6	·	·
N#C/C(=C\c1ccc(Sc2ccc(Cl)cc2)o1)c1nc2ccccc2[nH]1	2	-25	52*	26	14	4	51*	66*
O=[N+]([O-])c1ccc(N/N=C\c2ccccc2OCc2ccccc2)cc1	2	-22	85*	37	27	16	101*	108*
COc1cc(/C=C2\SC(=S)N(CCC(=O)Nc3ccccc3O)C2=O)cc(OC)c1OC	1	12	9	28	3	4	·	·
COc1ccc(Cn2cc(CN3CCOCC3)nn2)cc1	·	1	·	3	2	0	·	·
COc1ccccc1COC(=O)N/C=C/c1ccco1	22	-7	42*	29	17	-2	20	25*
CC(C)NC(=O)c1cc(C(=O)c2cc(Cl)ccc2O)coc1=N	1	-5	8	9	5	2	·	·
CCN1c2ccccc2NC2C1C(C(C)=O)C(=O)N2c1ccc(Cl)cc1 (stereo not given)	-17	-24	60*	·	45*	25	76*	85*
O=c1cc(SCc2ccc(Cl)cc2Cl)nc[nH]1	6	1	·	-7	0	3	·	·
O=C1CCCC/C1=C\Nc1ccc(S(=O)(=O)Nc2cnc3ccccc3n2)cc1	-2	5	55*	·	10	8	33*	45*
CCOC(=O)c1sc(N2C(=O)C(O)=C(C(=O)c3ccco3)C2c2cccc([N+](=O)[O-])c2)nc1C (stereo not given)	12	-28	-6	2	1	-1	·	·
Cn1cc(/C=C2\SC(=S)N(NC(=O)c3ccccc3)C2=O)c2ccccc21	5	9	137*	20	14	7	55*	61*
COc1ccccc1/C=C/C1=NC(=C\C=C/c2ccccc2)/C(=O)O1	19	-9	74*	30	-6	14	119*	122*
CCc1ccc(C(=O)/C=C/c2ccc([N+](=O)[O-])o2)cc1	9	0	13	2	3	9	·	·
CCN(CC)c1ccc(/C=C/c2cc(-c3ccccc3)c3ccccc3n2)cc1	6	-26	94*	·	99	92	87*	90*
CC(OC(=O)c1cccc(O)c1)C(=O)N(C)Cc1ccccc1 (stereo not given)	-1	2	-1	-3	4	7	·	·
COC(=O)/C=C/C(=O)N1CCN(c2cccc(Cl)c2)CC1	·	·	48*	·	·	·	3	8
O=C(CN1C(=O)S/C(=C/c2ccc(N3CCOCC3)cc2)C1=O)N1CCOCC1	4	-28	40*	·	15	11	61*	73*
CC1CCN(C(=O)COC(=O)CCC(=O)c2ccc(Cl)cc2)CC1	-8	-1	·	4	0	1	·	·
O=C(NCc1ccc(F)cc1F)[C@@H]1CCCN1C(=O)[C@@H]1CCCN1	·	2	·	·	-4	-5	·	·
CCN(CC)c1ccc(/C=N/N(c2ccccc2)c2ccccc2)c(O)c1	-6	-25	3	10	6	-1	·	·
O=C1C(=Cc2cccs2)C(=O)c2ccccc21	-2	2	-3	4	-1	-9	·	·
CN1OC[C@@H]2CN(Cc3cc(Cl)cc(Cl)c3)[C@H](c3cccc(-c4ccccc4)c3)C[C@@H]21	3	0	·	4	2	-5	·	·
Cc1cc(/C=C2/C(=O)N(C)C(=S)N2C)ccc1N1CCCC1	7	-23	159*	·	112	90	155*	142*
CCOc1ccc(C(=O)Nc2cccc(C(=O)O)c2)cc1Cl	17	-1	0	4	3	-3	·	·
